Measurements: BindingDB's records for doi:10.1021/jm9009229 (University of California, 2010)

Molecular target: Cruzipain (Trypanosoma cruzi, UniProt P25779)
Test: Inhibition of Trypanosoma cruzi cruzain preincubated for 5 mins before substrate addition in presence of 0.01% Triton X-100
Procedure, shortened: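 Cruzain IC50s were measured from dose-response curves with Triton X-100 in the assay buffer at either 0.01% or 0.001%. At 0.001% Triton, some runs included pre-incubation with BSA.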

Cruzipain, sequence (P25779 whole entry): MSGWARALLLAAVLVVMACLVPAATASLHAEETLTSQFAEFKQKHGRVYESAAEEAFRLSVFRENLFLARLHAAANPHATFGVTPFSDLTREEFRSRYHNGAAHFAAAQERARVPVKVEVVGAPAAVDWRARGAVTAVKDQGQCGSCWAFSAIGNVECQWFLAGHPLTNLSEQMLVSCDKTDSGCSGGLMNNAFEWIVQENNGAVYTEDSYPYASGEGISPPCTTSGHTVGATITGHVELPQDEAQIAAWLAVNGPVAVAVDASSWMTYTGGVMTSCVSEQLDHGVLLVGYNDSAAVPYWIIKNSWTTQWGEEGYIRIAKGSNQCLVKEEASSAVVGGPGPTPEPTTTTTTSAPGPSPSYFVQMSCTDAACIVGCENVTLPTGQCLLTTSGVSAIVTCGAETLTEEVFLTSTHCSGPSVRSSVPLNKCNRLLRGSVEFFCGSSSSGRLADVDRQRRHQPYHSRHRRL

| IC50 | SMILES |
| --- | --- |
| > 100 µM | Cc1cc(NC(=O)c2nnc(-c3ccccc3N)o2)[nH]n1 [5-(2-Amino-phenyl)-[1,3,4]oxadiazole-2-carboxylic acid(5-methyl-2H-pyrazol-3-yl)-amide] |
| > 100 µM | Cc1ccc(-c2cc(NC(=O)c3nnc(-c4ccccc4N)o3)[nH]n2)cc1 [5-(2-Amino-phenyl)-[1,3,4]oxadiazole-2-carboxylic acid(5-p-tolyl-2H-pyrazol-3-yl)-amide] |
| > 100 µM | Nc1ccccc1-c1nnc(C(=O)Nc2cc(-c3ccccc3)n[nH]2)o1 [5-(2-Amino-phenyl)-[1,3,4]oxadiazole-2-carboxylic acid(5-phenyl-2H-pyrazol-3-yl)-amide] |
| > 50 µM | CC(C)(C)c1cc(NC(=O)c2nnc(-c3ccccc3N)o2)[nH]n1 [5-(2-Amino-phenyl)-[1,3,4]oxadiazole-2-carboxylic acid(5-tert-butyl-2H-pyrazol-3-yl)-amide] |
| > 100 µM | Nc1ccccc1-c1nnc(C(=O)Nc2ccc3oc4c(c3c2)CCCC4)o1 [5-(2-Amino-phenyl)-[1,3,4]oxadiazole-2-carboxylic acid(6,7,8,9-tetrahydrodibenzofuran-2-yl)-amide] |
| > 100 µM | COc1ccc(-c2cc(NC(=O)c3nnc(-c4ccccc4N)o3)[nH]n2)cc1 [5-(2-Amino-phenyl)-[1,3,4]oxadiazole-2-carboxylic acid[5-(4-methoxy-phenyl)-1Hpyrazol-3-yl]-amide] |

| SMILES | IC50 |
| --- | --- |
| Nc1ccccc1-c1nnc(C(=O)Nc2cccc(N3CCCC3)c2)o1 [5-(2-Amino-phenyl)-[1,3,4]oxadiazole-2-carboxylic acid(3-pyrrolidin-1-yl-phenyl)-amide] | > 100 µM |
